Here are results for 15 compounds from ChEMBL document CHEMBL3603821, “Optimization of N-aryl-6-methoxy-1,2,3,4-tetrahydroquinolines as tubulin polymerization inhibitors” (Bioorg Med Chem, 2015).

In one data set the test system is A549. Nature of the data set: Antiproliferative activity against human A549 cells assessed as cell growth inhibition by SRB assay. It is filed as functional. Put shortly: (§1)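 SRB assay in a human tumor cell line panel (A-549 lung, KB nasopharyngeal, P-glycoprotein-overexpressing KBvin, DU145 prostate).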
Another data set deals with KB. Put plainly: Antiproliferative activity against human KB cells assessed as cell growth inhibition by SRB assay. It is filed as functional.
A short description of data set [1]: Antiproliferative activity against human vincristine-resistant KBVIN cells expressing P-glycoprotein assessed as cell growth inhibition by SRB assay. It is filed as functional. Put shortly:
as §1

The target in the next data set is Tubulin. Put plainly: Inhibition of tubulin (unknown origin) assembly pre-incubated for 15 mins before GTP addition measured after 20 mins by turbidimetry. It is filed as protein-complex assay, Homo sapiens.
In data set [2] the target is T1, Tubulin (Homo sapiens) (UniProt P68371+Q9H4B7+P0DPH7+P68366+Q13509+Q71U36+P04350+Q3ZCM7+P07437+P68363+Q9BQE3+Q6PEY2+Q13885+Q9BVA1+Q9BUF5). Put plainly: Displacement of [3H]-colchicine from tubulin (unknown origin) at 5 uM after 10 mins. It is filed as protein-complex assay. Put shortly: (§2)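 Radioligand binding competition: 1.0 μM tubulin incubated with 5.0 μM [3H]colchicine plus inhibitor at 5.0 or 1.0 μM for 10 min at 37 °C. At that point control binding is about 40–60% of maximum. Result is percent inhibition of colchicine binding ± SD.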

In data set [3] the target is T1, Tubulin (Homo sapiens). Put plainly: Displacement of [3H]-colchicine from tubulin (unknown origin) at 1 uM after 10 mins. The format is protein-complex assay. The gist of the method: as §2
A further data set concerns DU-145. Nature of the data set: Antiproliferative activity against human DU145 cells assessed as cell growth inhibition by SRB assay. The format is functional. Put shortly:
as §1

A short description of data set [4]: Aqueous solubility of the compound at pH 7.4 by HPLC-UV method. It is filed as physicochemical. The note with it: buffer.
The nature of data set [5]: Octanol/water partition coefficient, log P of the compound after 24 hrs by HPLC analysis. The format is physicochemical. The gist of the method: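 Log P measured at pH 7.4 with HPLC-UV on a C18 column (4.6 × 150 mm, 5 μm). Eluent MeOH/water 80:20 containing 0.04% ammonium acetate, run at 0.8 mL/min, with detection at 254 nm. Value given as mean ± SD of three separate experiments.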

Each structure is given as a SMILES string. In brackets after ≈: the same amount, converted by molar mass.

On to `COc1ccc2c(c1)CCCN2c1ncnc2ccccc12`, for which the figures for the GI50 (in the data set on A549; in the data set with KB; in data set [1]) were 18 nM, 14 nM and 19 nM, respectively. The compound further showed a 50% inhibitory concentration (IC50) against Tubulin of 1300 nM. Moreover, the inhibition on Tubulin (Homo sapiens) [2] worked out at 91%; on Tubulin (Homo sapiens) [3], 69%.

Take `COc1ccc2c(c1)CCCN2c1cccc2cccnc12`: the concentration for 50% growth inhibition (GI50) in the data set with A549 is 12100 nM; in the data set on KB it was 16200 nM; in data set [1] it was 8710 nM; with DU-145, 12800 nM. In addition, the IC50 at Tubulin was over 20000 nM.

Take `COc1ccc2c(c1)CCCN2c1nc(N(C)C)nc2ccccc12`: the concentration for 50% growth inhibition (GI50) in the data set on A549 worked out at 170 nM; in the data set on KB, 140 nM; in data set [1] it was 200 nM; in the data set on DU-145, 150 nM.

Consider `COc1ccc2c(c1)CCCN2c1nc(N)nc2[nH]cnc12`, for which the GI50 in the data set on A549 is 19400 nM; with KB it was 17500 nM; in data set [1], 18900 nM; in the data set with DU-145, 18000 nM.

On to `CC(=O)O[C@H]1C(=O)[C@@]2(C)[C@H]([C@H](OC(=O)c3ccccc3)[C@]3(O)C[C@H](OC(=O)[C@H](O)[C@@H](NC(=O)c4ccccc4)c4ccccc4)C(C)=C1C3(C)C)[C@]1(OC(C)=O)CO[C@@H]1C[C@@H]2O` [PACLITAXEL], for which the 50% growth inhibitory concentration (GI50) in the data set with A549 stood at 7.6 nM; in the data set with KB, 6.4 nM; in data set [1] it was 1210 nM; with DU-145 it was 6 nM.

As for `COc1ccc2c(c1)CCCN2c1ccnc2ccccc12`, the concentration for 50% growth inhibition (GI50) was determined as 200 nM in the data set on A549, 160 nM in the data set on KB, 180 nM in data set [1] and 180 nM in the data set on DU-145.

With `COc1ccc2c(c1)CCCN2c1ncnc2[nH]cnc12`, the GI50 (with A549; with KB; in [1]; in the data set with DU-145) was over 35000 nM throughout.

In the case of `COc1ccc2c(c1)CCCN2c1cncc2ccccc12`, the GI50 in the data set with A549 amounted to 1950 nM; with KB it was 1480 nM; in [1], 1540 nM; with DU-145 it was 920 nM. This compound also registered an IC50 against Tubulin of 3300 nM. At Tubulin (Homo sapiens) [2], this compound yielded an inhibition of 39%.

Regarding `COc1ccc2c(c1)CCCN2c1nc(NC2CCCC2)nc2ccccc12`, the concentration for 50% growth inhibition (GI50) in the data set with A549 amounted to 1340 nM; in the data set on KB it was 1190 nM; in data set [1], 1420 nM; in the data set on DU-145, 1290 nM. For the same compound, the concentration for half-maximal inhibition (IC50) on Tubulin worked out at 5700 nM. The inhibition at Tubulin (Homo sapiens) [2] turned out to be 29%.

As for `COc1ccc2c(c1)CCCN2c1nc(NCCCO)nc2ccccc12`, the 50% growth inhibitory concentration (GI50) with A549 came out at 16 nM; in the data set with KB, 18 nM; in data set [1] it was 19 nM; in the data set on DU-145 it was 20 nM. In addition, on Tubulin, half-maximal inhibition (IC50) was put at 850 nM. The inhibition came out at 78% at Tubulin (Homo sapiens) [2] and 49% on Tubulin (Homo sapiens) [3]. Moreover, in [4], the solubility turned out to be 75.6 µg/mL (≈ 207 µM). For the same compound, the logP in data set [5] amounted to 3.43.

As to `COc1ccc2c(c1)CCCN2c1nc(OC)nc2ccccc12`, the concentration for 50% growth inhibition (GI50) in the data set on A549 is 24 nM; in the data set on KB it was 26 nM; in data set [1], 30 nM; in the data set with DU-145 it was 21 nM.

`COc1ccc(/C=C\c2cc(OC)c(OC)c(OC)c2)cc1O` [COMBRETASTATIN A4]: the GI50 in the data set with A549 amounted to 84.1 nM; with KB it was 3.6 nM; in data set [1], 1.2 nM.

Consider `COc1ccc2c(c1)CCCN2c1nccc2ccccc12`, for which the GI50 in the data set with A549 worked out at 2080 nM; in the data set on KB, 1720 nM; in data set [1], 1640 nM; in the data set with DU-145, 1470 nM. On Tubulin, this compound came in with an IC50 of 2600 nM. Moreover, the inhibition on Tubulin (Homo sapiens) [2] turned out to be 37%.

Take `COc1ccc2c(c1)CCCN2c1nc(NC2CC2)nc2ccccc12`: the GI50 in the data set with A549 worked out at 16 nM; with KB, 13 nM; in the data set on DU-145, 16 nM. The same compound had a half-inhibitory concentration (IC50) against Tubulin of 1300 nM. Also, the inhibition was found to be 89% at Tubulin (Homo sapiens) [2] and 56% at Tubulin (Homo sapiens) [3]. This compound also came in with a solubility in [4] of 2.55 µg/mL (≈ 7.36 µM). In [5], this compound registered a lipophilicity (logP) of 4.13.

For the compound `COc1ccc2c(c1)CCCN2c1nc(F)nc2[nH]cnc12`, the concentration for 50% growth inhibition (GI50) in the data set on A549 is 23600 nM; with KB it was over 33000 nM; in data set [1] it was 27100 nM; with DU-145 it was 25500 nM.
